The source made the active and inactive calls. The rule behind the calls is not given here.
Experiments:
Plasmodium falciparum [1] = test: Antimalarial activity against chloroquine and pyrimethamine-resistant Plasmodium falciparum W2 infected in type O+ human RBC assessed as reduction in [3H]hypoxanthine incorporation preincubated for 48 hrs followed by [3H]hypoxanthine addition measured after 96 hrs; type: functional
Procedure, shortened: (§1)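 Ring-stage synchronized cultures (>90% early trophozoite, D-sorbitol) at 0.5% parasitemia, 2% hematocrit in hypoxanthine-free RPMI-1640-LPLF with 10% human plasma, 37°C under 5% O2/5% CO2/90% N2. Ten 2-fold serial dilutions of prodrug for 96 h. [3H]-hypoxanthine (0.2 μCi/well) added at ~48 h. IC50 from non-linear regression of incorporation versus log concentration. Mean (±SD) of at least two independent experiments.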

[2] = Selectivity index, ratio of CC50 for human A549 cells to IC50 for Plasmodium falciparum D6; type: toxicity; conditions: read-out: Ratio CC50/IC50
Procedure, shortened: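 Ratio CC50/IC50. CC50: A549 cells, 4-day proliferation, Coulter counting. IC50: Pf D6 ring-stage cultures, 0.5% parasitemia, 2% hematocrit, hypoxanthine-free medium, ten 2-fold dilutions of phosphoramidate prodrugs for 96 h; [3H]-hypoxanthine added at ~48 h; IC50 by non-linear regression; at least two independent experiments, mean ±SD.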

[3] = Cytotoxicity against human A549 cells after 4 days by Coulter counting method; type: cell-based
Procedure, shortened: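 Human lung carcinoma A549 cells seeded at 7500 cells/well, compounds added next day in serial dilutions; 4 days at 37°C, then cells trypsinized and counted. CC50 = concentration giving 50% inhibition of proliferation versus no-compound control, derived by extrapolation assuming semi-log dose-response.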

Plasmodium falciparum [4] = test: Antimalarial activity against Plasmodium falciparum D6 infected in type O+ human RBC assessed as reduction in [3H]hypoxanthine incorporation preincubated for 48 hrs followed by [3H]hypoxanthine addition measured after 96 hrs; type: functional; procedure, shortened: as §1
[5] = biological target: T1, Hypoxanthine-guanine phosphoribosyltransferase (Homo sapiens, UniProt P00492); test: Inhibition of human HGPRT using PRib-PP as the substrate by spectrophotometric method
T1 sequence (P00492 whole entry): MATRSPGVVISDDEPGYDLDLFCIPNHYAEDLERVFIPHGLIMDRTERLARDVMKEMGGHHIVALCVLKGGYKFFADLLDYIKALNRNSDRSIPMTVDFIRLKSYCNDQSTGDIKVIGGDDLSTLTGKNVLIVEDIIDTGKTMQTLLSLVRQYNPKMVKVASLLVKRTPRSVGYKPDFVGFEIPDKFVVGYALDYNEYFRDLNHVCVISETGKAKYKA
Procedure, shortened: (§2)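 Enzyme assays in 0.1 M Tris-HCl, 10 mM MgCl2, pH 7.4. Guanine fixed at 49 µM as non-variable substrate; PRib-PP varied 20-1400 µM at fixed inhibitor concentration; Hanes' plots. Ki from Km(app) = Km[1+[I]/Ki], assuming competitive inhibition; for Ki <2 µM, Km(app) measured at three inhibitor concentrations.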

[6] = Inhibition of Plasmodium falciparum HGPRT using PRib-PP as the substrate by spectrophotometric method; procedure, shortened: as §2
Plasmodium falciparum [7] = test: Inhibition of Plasmodium falciparum HGPRT using PRib-PP as the substrate at 33 uM by spectrophotometric method
Plasmodium falciparum [8] = test: Inhibition of Plasmodium falciparum HGPRT using PRib-PP as the substrate at 50 uM by spectrophotometric method

Row | Ki [5] [nM] | SMILES | CC50 at 96 h [3] [µM] | Ki [6] [nM] | further results
1 | – | CCOC(=O)[C@H](Cc1ccccc1)NP(=O)(CCOCC(COCP(=O)(N[C@@H](Cc1ccccc1)C(=O)OCC)N[C@@H](Cc1ccccc1)C(=O)OCC)Cn1cnc2c(=O)[nH]cnc21)N[C@@H](Cc1ccccc1)C(=O)OCC (stereo not given in full) | 82 | – | IC50 (Plasmodium falciparum [1]): 3.2 µM; selectivity ratio [2]: 59; IC50 (Plasmodium falciparum [4]): 1.4 µM
2 | – | CCOC(=O)[C@H](Cc1ccccc1)NP(=O)(CCOCC(COCP(=O)(N[C@@H](Cc1ccccc1)C(=O)OCC)N[C@@H](Cc1ccccc1)C(=O)OCC)Cn1c(Br)nc2c(=O)[nH]c(N)nc21)N[C@@H](Cc1ccccc1)C(=O)OCC (stereo not given in full) | 151 | – | IC50 (Plasmodium falciparum [1]): 8.3 µM; selectivity ratio [2]: 27; IC50 (Plasmodium falciparum [4]): 5.6 µM
3 | 400 | Nc1nc2c(nc(Br)n2CC(COCCP(=O)(O)O)OCCP(=O)(O)O)c(=O)[nH]1 (stereo not given) | – | 900 | –
4 | 1800 | O=c1[nH]cnc2c1ncn2CC(COCCP(=O)(O)O)COCP(=O)(O)O (stereo not given) | – | 3000 | –
5 | 100 | Nc1nc2c(nc(Br)n2CC(COCCP(=O)(O)O)COCP(=O)(O)O)c(=O)[nH]1 (stereo not given) | – | 2000 | –
6 | – | CCOC(=O)[C@H](Cc1ccccc1)NP(=O)(CCOCC(COCP(=O)(N[C@@H](Cc1ccccc1)C(=O)OCC)N[C@@H](Cc1ccccc1)C(=O)OCC)Cn1cnc2c(=O)[nH]c(N)nc21)N[C@@H](Cc1ccccc1)C(=O)OCC (stereo not given in full) | 212 | – | IC50 (Plasmodium falciparum [1]): 7.4 µM; selectivity ratio [2]: 37; IC50 (Plasmodium falciparum [4]): 5.7 µM
7 | – | CCOC(=O)[C@H](Cc1ccccc1)NP(=O)(CCOCC(Cn1cnc2c(=O)[nH]cnc21)OCCP(=O)(N[C@@H](Cc1ccccc1)C(=O)OCC)N[C@@H](Cc1ccccc1)C(=O)OCC)N[C@@H](Cc1ccccc1)C(=O)OCC (stereo not given in full) | – | – | IC50 (Plasmodium falciparum [1]): 1.9 µM; selectivity ratio [2]: 25; IC50 (Plasmodium falciparum [4]): 3.6 µM
8 | – | CCOC(=O)[C@H](Cc1ccccc1)NP(=O)(CCOCC(COCP(=O)(N[C@@H](Cc1ccccc1)C(=O)OCC)N[C@@H](Cc1ccccc1)C(=O)OCC)Cn1ccc2c(=O)[nH]cnc21)N[C@@H](Cc1ccccc1)C(=O)OCC (stereo not given in full) | 20 | – | –
9 | – | CCOC(=O)[C@H](Cc1ccccc1)NP(=O)(CCOCC(COCP(=O)(N[C@@H](Cc1ccccc1)C(=O)OCC)N[C@@H](Cc1ccccc1)C(=O)OCC)Cn1ccc2c(=O)[nH]c(N)nc21)N[C@@H](Cc1ccccc1)C(=O)OCC (stereo not given in full) | 106 | – | IC50 (Plasmodium falciparum [1]): 6.5 µM; selectivity ratio [2]: 59; IC50 (Plasmodium falciparum [4]): 1.8 µM
10 | 700 | O=c1[nH]cnc2c1ncn2CC(COCCP(=O)(O)O)OCCP(=O)(O)O (stereo not given) | – | – | inhibition (Plasmodium falciparum [7]): inactive
11 | 4600 | O=c1[nH]cnc2c1ccn2CC(COCCP(=O)(O)O)COCP(=O)(O)O (stereo not given) | – | 6000 | –
12 | – | Nc1nc2c(ncn2CC(COCCP(=O)(O)O)OCCP(=O)(O)O)c(=O)[nH]1 (stereo not given) | – | 500 | –
13 | 2500 | O=c1[nH]cnc2c1nc(Br)n2CC(COCCP(=O)(O)O)COCP(=O)(O)O (stereo not given) | – | – | inhibition (Plasmodium falciparum [8]): inactive
14 | – | CCOC(=O)[C@H](Cc1ccccc1)NP(=O)(CCOCC(Cn1c(Br)nc2c(=O)[nH]c(N)nc21)OCCP(=O)(N[C@@H](Cc1ccccc1)C(=O)OCC)N[C@@H](Cc1ccccc1)C(=O)OCC)N[C@@H](Cc1ccccc1)C(=O)OCC (stereo not given in full) | 188 | – | –
15 | – | O=c1[nH]cnc2c1ncn2CC(COCP(=O)(O)O)COCP(=O)(O)O | – | 5000 | –
16 | – | CCOC(=O)[C@H](Cc1ccccc1)NP(=O)(CCOCC(COCP(=O)(N[C@@H](Cc1ccccc1)C(=O)OCC)N[C@@H](Cc1ccccc1)C(=O)OCC)Cn1c(Br)nc2c(=O)[nH]cnc21)N[C@@H](Cc1ccccc1)C(=O)OCC (stereo not given in full) | 36 | – | –

Row | SMILES | Ki [5] [nM] | CC50 at 96 h [3] [µM] | Ki [6] [nM] | further results
17 | Nc1nc2c(ncn2CC(COCCP(=O)(O)O)COCP(=O)(O)O)c(=O)[nH]1 (stereo not given) | 6 | – | 70 | –
18 | Nc1nc2c(ccn2CC(COCCP(=O)(O)O)COCP(=O)(O)O)c(=O)[nH]1 (stereo not given) | 100 | – | 4000 | –

From ChEMBL document CHEMBL4038349, “Synthesis and Evaluation of Asymmetric Acyclic Nucleoside Bisphosphonates as Inhibitors of Plasmodium falciparum and Human Hypoxanthine-Guanine-(Xanthine) Phosphoribosyltransferase” (J Med Chem, 2017)
